In publication PMC2951064 (Journal of Medicinal Chemistry, 2010):

Columns and labels:
wtBcr-Abl-Ba/F3 = assay: Antiproliferative activity on wtBcr-Abl-Ba/F3; format: cell-based, murine; settings: for cellular Bcr-Abl inhibitory activity (in words): wild-type Bcr-Abl
E505K Bcr-Abl = assay: Antiproliferative activity on E505K Bcr-Abl mutant Ba/F3 cells; format: cell-based, murine; settings: Mus musculus, BaF3, read-out: cellular EC50 E505K
Procedure, shortened: (§1)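 IL-3-dependent murine Ba/F3 cells were transfected with a pEYK vector carrying p210 Bcr-Abl with the point mutation. Cells were grown in RPMI 1640 with 10% FBS, 1% L-glutamine and 25 μg/mL zeocin at 37 °C under 5% CO2. Test compound was applied for 48 h, and proliferation was read by CellTiter-Glo luminescence.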

T315I Bcr-Abl [1] = assay: Antiproliferative activity on T315I Bcr-Abl mutant Ba/F3 cells; format: cell-based, murine; settings: for EC50: Mus musculus, BaF3, read-out: cellular EC50 T315I
Procedure, shortened: as §1

parental Ba/F3 = assay: Cytotoxicity on parental Ba/F3 cells; format: cell-based, murine; settings: Mus musculus, BaF3, read-out: cellular EC50 Wt-Ba/F3
Procedure, shortened: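 Untransfected IL-3-dependent Ba/F3 cells were grown in RPMI 1640 with 10% FBS, 1% L-glutamine and 10% WEHI-conditioned medium as the IL-3 source, at 37 °C under 5% CO2. Cells were exposed to test compound for 48 h, and viability was measured by CellTiter-Glo luminescence.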

E255V Bcr-Abl = settings: background statement, ref not given; cited from earlier work
[2] = test system: panel of 80 diverse kinases; settings: cited from earlier work
Y253H Bcr-Abl = settings: background statement, ref not given; cited from earlier work
[3] = test system: 40 other tyrosine kinases; settings: cited from earlier work
T315I Bcr-Abl [4] = settings: cited from earlier work

Compound	cellular Bcr-Abl inhibitory activity (in words) (wtBcr-Abl-Ba/F3)	further results
FC(F)(F)Oc1ccc(Nc2cncc(NCCN3CCOCC3)n2)cc1 [9e]	inactive	
CN1CCN(C(=O)c2cc3c(Nc4ccc(OC(F)(F)F)cc4)ncnc3s2)CC1 [14d]		fold more potent than 14c (wtBcr-Abl-Ba/F3; cellular Bcr-Abl EC50, versus compound lacking N-methylation (14c)): approximately 10 fold; EC50 (E505K Bcr-Abl): > 10 µM; EC50 (T315I Bcr-Abl [1]): > 10 µM; EC50 (parental Ba/F3): > 10 µM
NC(=O)c1cccc(-c2cc(Nc3ccc(OC(F)(F)F)cc3)ncn2)c1 [compound 1]	active	activity on T315I gatekeeper mutant (in words) (T315I Bcr-Abl [1]): inactive; activity on E255V mutant (in words) (E255V Bcr-Abl): active; inhibition of biochemical activity of a panel of 80 diverse kinases (in words) [2]: did not inhibit; activity on Y253H mutant (in words) (Y253H Bcr-Abl): active; inhibition of 40 other tyrosine kinases in cellular assays (in words) [3]: did not inhibit
FC(F)(F)Oc1ccc(-c2cc(NCCN3CCOCC3)ncn2)cc1 [8e]	complete loss of cellular activity	
CN(c1ccc(OC(F)(F)F)cc1)c1cc(-c2ccncc2)ncn1 [9g]	complete loss of cellular activity	
FC(F)(F)Oc1ccc(Oc2cc(NCCN3CCOCC3)ncn2)cc1 [8d]	complete loss of cellular activity	
FC(F)(F)Oc1ccc(Nc2ccnc(NCCN3CCOCC3)n2)cc1 [9d]	inactive	
CS(=O)(=O)Nc1ccc(-c2cc(Nc3ccc(OC(F)(F)F)cc3)ncn2)cc1 [5h]		EC50 (E505K Bcr-Abl): > 10 µM; EC50 (T315I Bcr-Abl [1]): > 10 µM; EC50 (parental Ba/F3): > 10 µM
COc1ccc(Nc2cc(NCCN3CCOCC3)ncn2)cc1 [8b]	complete loss of activity	
CN(c1ccc(OC(F)(F)F)cc1)c1cc(NCCN2CCOCC2)ncn1 [8a]	complete loss of cellular activity	
O=C(NCCO)c1cccc(-c2cc(Nc3ccc(OC(F)(F)F)cc3)ncn2)c1 [compound 2, N-(2-Hydroxyethyl)-3-(6-(4-(trifluoromethoxy)phenylamino)pyrimidin-4-yl)benzamide]		synergy with nilotinib on proliferation of T315I Bcr-Abl (in words) (T315I Bcr-Abl [4]): capable of synergizing
NC(=O)c1ccccc1-c1cc(Nc2ccc(OC(F)(F)F)cc2)ncn1 [5b]	inactive	
FC(F)(F)Oc1ccc(Nc2ncnc(NCCN3CCOCC3)n2)cc1 [9l, N2-(2-morpholinoethyl)-N4-(4-(trifluoromethoxy)phenyl)-1,3,5-triazine-2,4-diamine]	inactive	
FC(F)(F)Oc1ccc(CNc2cc(NCCN3CCOCC3)ncn2)cc1 [8g]	completely inactive	
Fc1ccc(Nc2cc(-c3ccncc3)ncn2)cc1 [9h]	complete loss in activity	
Cc1cn(-c2cc(NC(=O)c3ccc(C)c(Nc4nccc(-c5cccnc5)n4)c3)cc(C(F)(F)F)c2)cn1 [nilotinib, reference compound]		EC50 (wtBcr-Abl-Ba/F3; Mus musculus, read-out: wt Bcr-Abl-Ba/F3 EC50): 40 nM
FC(F)(F)Oc1ccc(Nc2ccc(NCCN3CCOCC3)nn2)cc1 [9f]	inactive	
FC(F)(F)c1ccc(Nc2cc(-c3ccncc3)ncn2)cc1 [9j]	retained some activity	
